This is a sample that favours compounds with a hit; in the whole collection about 2.6% have one here.
Yeast growth inh: growth inhibitors of yeast BB579 in restrictive medium, primary screen, yeast lifespan-shortening project, S. cerevisiae; OD615, 48 h; inhibition, % at 10 µM; actives 0.51% (n = 140,000);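 active means inhibition above a set limit, 3 SD over the mean compound inhibition, cut at about 44% in these data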
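Test system: Saccharomyces cerevisiae DeaD strain BB579, replicative lifespan model yeast | Buffer or medium: Restrictive CSMM-D medium | Doses: One dose, 10 µM compound with 0.25% DMSO | Incubation: 48 h exposure, 30 °C | Detection: Culture absorbance at 615 nm | Control set: Amphotericin B at 10 µg/mL as positive control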
RAM inhibit: inhibitors of the yeast RAM network, primary screen, dse1pr::URA3 reporter, 5-FOA selection | S. cerevisiae dse1pr::URA3 reporter, 5-FOA growth OD615, 2 d; analog-sensitive cbk1-as2 kinase mutant strain | inhibition, % at 50 µM | actives 1.8% (n = 190,000);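 active means inhibition above a set limit, 3 SD over mean compound inhibition, cut at about 8.4% in these data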;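 further: 0% = DMSO-only wells with no growth and 100% = 10 µM 1-NA-PP1 full growth; inhibition rescues growth on 5-FOA so higher OD means more RAM inhibition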
Yeast lifespan up: compounds extending yeast replicative lifespan, primary screen, S. cerevisiae, OD615; S. cerevisiae growth with nicotinamide; deaD strain in restrictive glucose medium; inhibition of the nicotinamide effect, % at 10 µM; AID 775, 2007; actives 0.68% (n = 130,000);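 active means inhibition above a set limit, placed 3 SD over the median of all compounds, cut at about 26% in these data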;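 further: 0% = nicotinamide-treated wells and 100% = cells grown without nicotinamide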
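System: Modified budding yeast, DeaD strain | Buffer or medium: Restrictive glucose medium | Also added: 1.5 mM nicotinamide | Doses: 10 µM single point, 0.25% DMSO | Schedule: 48 h compound exposure at 30 °C, humidified | Detection: Absorbance at 615 nm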
Numbers without * were called inactive.

Screening Cc1nn(-c2ccc(Cl)nn2)c(=O)c2ccccc12 returned RAM inhibit 1.
CCN(CC)C(=O)CSc1nc2sc3c(c2c(=O)n1-c1ccc(C)cc1)CC(C)(C)SC3 was read as Yeast growth inh -44, RAM inhibit 3 and Yeast lifespan up -9.
Screening CN1C(=O)C(N=Nc2ccccc2C(=O)O)N(C)C1=S (stereo unspecified) returned RAM inhibit 6.
`O=C(NCCc1ccccc1)c1ccc(-c2ccccc2Cl)o1` gave Yeast growth inh -41, RAM inhibit 8.6* and Yeast lifespan up -3.
For O=C1/C(=C/c2cccs2)Sc2ccccc21 the results were Yeast growth inh -46, RAM inhibit 3 and Yeast lifespan up -5.
`Cc1cc(N2CCN(C(=O)c3ccco3)CC2)n2ncc(-c3ccccc3)c2n1` gave Yeast growth inh 98*, RAM inhibit -1 and Yeast lifespan up -16.
For O=C(Nc1nc(-c2ccccn2)cs1)c1ccco1 the results were RAM inhibit 0.
For O=C(CSc1nc2cc(Cl)ccc2c(=O)n1Cc1ccco1)Nc1ccc(S(=O)(=O)N2CCOCC2)cc1 the results were Yeast growth inh -44, RAM inhibit 9.1* and Yeast lifespan up 3.
`CN1CCN(c2nc(-c3ccc(Cl)s3)cs2)CC1` gave RAM inhibit 2.
Oc1cccc2ccc[n+](CC(O)Cn3c4ccccc4c4ccccc43)c12 (stereo unspecified) was read as Yeast growth inh -18, RAM inhibit 6 and Yeast lifespan up -1.
Screening CCCc1ccc(Oc2c(-c3ccc(O)c(C)c3O)n[nH]c2C)cc1 returned Yeast growth inh 99*, RAM inhibit 9.1* and Yeast lifespan up -15.
Screening CCN(CC)c1ccc(/C=C2/C(=O)ON=C2C)cc1 returned Yeast growth inh -34, RAM inhibit 1 and Yeast lifespan up 40*.
`CCOC(=O)C1=NNC2(c3ccc(Cl)cc3)C(=O)N(c3ccc(C)cc3)C(=O)C12` (stereo unspecified) gave Yeast growth inh -9, RAM inhibit 11* and Yeast lifespan up -1.
For COc1ccc(NC(=O)c2sccc2C)cn1 the results were RAM inhibit 1.
Screening COc1cccc(CN2CCNC(=O)C2CC(=O)NCCc2nc(C)c(C)s2)c1OC (stereo unspecified) returned RAM inhibit 0.
For COc1cccc2sc(Nc3nc(-c4ccccn4)cs3)nc12 the results were Yeast growth inh 88*, RAM inhibit -1 and Yeast lifespan up -4.
`COc1ccc(NC(=S)N2CCN(C(=O)c3ccccc3)CC2)cc1` gave RAM inhibit 1.
`Cc1ccccc1NC(=O)c1ccc(NC(=O)C2CC(=O)OC23CCCCC3)cc1` (stereo unspecified) gave RAM inhibit 1.
Screening CCOc1ccc(N=C(C)c2ccccc2O)cc1 returned Yeast growth inh -24, RAM inhibit 1 and Yeast lifespan up -10.
CCc1ccc2c(c1)C1(NN=C(c3cccc4ccccc34)S1)C(=O)N2 (stereo unspecified) was read as Yeast growth inh 66* and RAM inhibit 0.
`CCOC(=O)Nc1ccc2c(c1)nc(CN1CCCCC1)n2C` gave RAM inhibit 2.
Screening COc1ccc(O)c(C(=O)c2cc(C(=O)NCCc3ccccc3)c(=O)n(CCc3ccccc3)c2)c1 returned Yeast growth inh -2, RAM inhibit 6 and Yeast lifespan up -2.
Screening CN(Cc1cn(-c2ccccc2)nc1-c1ccc(Cl)cc1)C(=O)CCC(=O)O returned Yeast growth inh -27, RAM inhibit -1 and Yeast lifespan up 8.
Screening CCOC(=O)C(C)c1nc2ccccc2[nH]c1=O (stereo unspecified) returned Yeast growth inh -58, RAM inhibit -2 and Yeast lifespan up -14.
O=C(/C=C/c1ccccc1)CC(=O)c1ccccc1O was read as RAM inhibit 7.
`O=c1cc2c(nn1Cc1c(Cl)cccc1Cl)-c1ccccc1CC2` gave Yeast growth inh -90, RAM inhibit 8 and Yeast lifespan up 11.
Screening O=C(COC(=O)c1cccc(Cl)c1)Nc1cc(Cl)ccc1Oc1ccccc1 returned Yeast growth inh -50, RAM inhibit 10* and Yeast lifespan up 13.
Screening COc1cccc(COCC(O)Cn2cnc3cc(C)c(C)cc32)c1 (stereo unspecified) returned RAM inhibit 1.
For COc1ccc(C2=NN(c3nc(-c4ccccc4)c(CC(=O)O)s3)C(c3ccco3)C2)cc1 (stereo unspecified) the results were Yeast growth inh -13, RAM inhibit 4 and Yeast lifespan up 31*.
`Cn1c(=O)n(C)c2cc(/C=N/NC(N)=S)ccc21` gave RAM inhibit 0.
Screening Cc1ccc(C(C2C(=O)CC(C)(C)CC2=O)C2C(=O)CC(C)(C)CC2=O)s1 returned Yeast growth inh -40, RAM inhibit -1 and Yeast lifespan up 34*.
Screening CCCCNc1cnn(-c2ccccc2)c(=O)c1Cl returned RAM inhibit 0.
`COC(=O)C1=C(C)N(c2cccc(OC)c2)C(=O)/C1=C\c1ccco1` gave Yeast growth inh -36, RAM inhibit 9.0* and Yeast lifespan up 20.
Screening Cc1oc(-c2ccc3c(c2)OCCO3)cc1C(=O)O returned Yeast growth inh 90* and RAM inhibit 0.
Cc1noc(C)c1COC(=O)COc1ccc(C#N)cc1 was read as RAM inhibit 2.
Screening CNc1nnc(-c2cc3cc(Cl)ccc3oc2=O)s1 returned Yeast growth inh 57*, RAM inhibit 4 and Yeast lifespan up -12.
Screening COC(=O)CC1C(=O)NCCN1C(=S)Nc1ccccc1Cl (stereo unspecified) returned RAM inhibit 1.
`Cc1ccc(-c2nnc(SCC#CCOC(=O)c3cccs3)o2)cc1` gave Yeast growth inh -17, RAM inhibit 5 and Yeast lifespan up -3.
`COc1ccc(C(=O)n2nnc3ccccc32)cc1OC` gave Yeast growth inh -57, RAM inhibit 1 and Yeast lifespan up 23.
For N=C1C(c2ccccc2)=C(O)CN1CCO the results were RAM inhibit 1.
Screening Cn1c(C(C#N)C(=O)Cc2cccc3ccccc23)nc2ccccc21 (stereo unspecified) returned Yeast growth inh -13, RAM inhibit 7 and Yeast lifespan up 9.
O=C(Nc1nc(-c2ccccn2)cs1)c1ccc(Br)s1 was read as Yeast growth inh 99*, RAM inhibit -2 and Yeast lifespan up -29.
Screening COc1ccccc1CNc1nc(S(=O)(=O)c2ccccc2)c(Cl)s1 returned Yeast growth inh -59, RAM inhibit 9.8* and Yeast lifespan up -3.
`COc1ccccc1NC(=O)CSCc1nc2ccccc2[nH]1` gave Yeast growth inh -5, RAM inhibit 0 and Yeast lifespan up 5.
`Cc1nnc2n(c1=O)N=C(c1ccc(Cl)cc1)CS2` gave Yeast growth inh -19, RAM inhibit 1 and Yeast lifespan up -6.
`Cc1cccc(-c2nsc(SCC(=O)NCC3CCCO3)n2)c1` (stereo unspecified) gave RAM inhibit 1.

Screens: PubChem, SRMLSC
